A selection: hits, their analogues and other compounds. The true share with any hit is near 2.3%.
Diaph inh CS: diaphorase inhibition or chemical oxidation counter-screen; 190,000 tested, 0.69% active; diaphorase resazurin-to-resorufin fluorescence, NADH, 16 min; bacterial (C. kluyveri) enzyme, not human; inhibition, % at 20 µM;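 active = primary screen inhibition at 20 µM above a set limit, cut at about 50% in these data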
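material = Clostridium kluyveri diaphorase enzyme | amount = 0.14 U/mL diaphorase, enzyme working solution | schedule = incubation 16 min, room temperature | detection = fluorescence of resorufin formed from resazurin, Ex 544/Em 590 nm | benchmarks = positive control minus NADH, DMSO neutral control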
G6PDH CS: counter-screen for G6PDH assay hits: L. mesenteroides G6PDH inhibition; Purified L. mesenteroides G6PDH, diaphorase/resazurin coupled fluorescence, 45 min; inhibition, % at 5 µM; 200,000 tested, 0.12% active; AID 1020; in the data active = inhibition above about 50%
FLuc stim CS: firefly luciferase counter-screen for stimulation assays. P08659. ATPlite luciferase biochemical, luminescence, 10 min; 0 = ATP-free wells, 1 = DMSO control. activation factor at 10 µM. 200,000 tested, under 10 active. AID 1027;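 active = luciferase activation factor, scaled between plate controls, of at least 2 with compound at 10 µM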
Target sequence (P08659 whole entry, looked up): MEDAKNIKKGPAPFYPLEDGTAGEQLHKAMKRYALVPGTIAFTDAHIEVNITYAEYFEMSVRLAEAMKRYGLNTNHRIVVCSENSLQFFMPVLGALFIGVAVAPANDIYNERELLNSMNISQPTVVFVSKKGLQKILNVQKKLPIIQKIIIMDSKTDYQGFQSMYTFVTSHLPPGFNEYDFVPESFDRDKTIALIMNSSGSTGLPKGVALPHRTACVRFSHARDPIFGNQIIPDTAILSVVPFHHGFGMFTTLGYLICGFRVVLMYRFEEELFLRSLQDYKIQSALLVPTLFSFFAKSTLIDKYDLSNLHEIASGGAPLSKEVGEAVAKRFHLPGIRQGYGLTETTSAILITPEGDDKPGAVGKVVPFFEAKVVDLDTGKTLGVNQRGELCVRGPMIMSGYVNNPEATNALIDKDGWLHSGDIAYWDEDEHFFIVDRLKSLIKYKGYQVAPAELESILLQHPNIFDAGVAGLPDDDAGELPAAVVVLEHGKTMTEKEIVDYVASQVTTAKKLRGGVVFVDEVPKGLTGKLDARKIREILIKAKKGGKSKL
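Material: luciferase plus luciferin reagent, cell-free. Medium: PBS buffer for ATP. Also added: ATP substrate, dispensed from a 10.24 µM working solution in PBS. Doses: test compounds dosed from 2 mM stocks in 100% DMSO. Incubation: 10 min post-reagent at room temperature. Technique: light output (luminescence). Read-out basis: luminescence gain marking luciferase activators.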
Diaphorase act: counter-screen for diaphorase-based assays: diaphorase activators and chemical reducers; Diaphorase/resazurin coupled assay, resorufin fluorescence, 16 min; hits give high values; 1 = vehicle wells, 0 = NADH-free wells; activation factor at 20 µM; 190,000 tested, 0.005% active; AID 1229;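 active = diaphorase activity raised at least twofold by the compound at 20 µM; inactive = activation factor below 2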
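Material: Purified diaphorase enzyme from Clostridium kluyveri | Buffer or medium: 50 mM HEPES pH 7.4 with 4.542 mM MgCl2, 0.005% Tween 20 | Times: 16 min enzyme reaction, ambient temperature | Signal: Red resorufin fluorescence at 544/590 nm excitation/emission | Measure: Increased resorufin signal from activators or reducing compounds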
FLuc inh counter: Photinus pyralis luciferase inhibition counter-screen; ATPLite firefly luciferase biochemical luminescence, 10 min; inhibition, % at 10 µM; P08659; 200,000 tested, 1.5% active; AID 1006;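 active = inhibition above about 50% when tested at 10 µM, limit read from the data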
A number is an active result; – = inactive.

SMILES	Diaph inh CS	G6PDH CS	FLuc stim CS	Diaphorase act	FLuc inh counter
CCC(C)NC(=O)c1ccc(CS(=O)(=O)Cc2ccc(Cl)cc2)o1 (configuration not stated)	–	–	–	–	–
C#CCOC(=O)CCCC(=O)NCCCCCCCC	–	–	–	–	–
Cc1ccc(-n2c(CSc3nc(C)cc(C)n3)nnc2SCC(=O)N2CCCC2)cc1	–	–	–	–	–
CCOc1ccc(-c2cn3ccccc3n2)cc1	–	–	–	–	97
O=C(Nc1nc2ccc(S(=O)(=O)N3CCCCC3)cc2s1)c1cccnc1	–	–	–	–	–
Cc1ccc(-n2[nH]c(C)c(C=Nc3cc(C)ccn3)c2=O)cc1	–	–	–	–	–
O=C(Nc1ccc2c(c1)CCC2)c1ccc(Br)o1	–	–	–	–	–
COc1cc(CN2CCNC(=O)C2CC(=O)O)cc(OC)c1 (configuration not stated)	85	–	–	–	–
O=c1c(O[C@@H]2O[C@H](CO)[C@@H](O)[C@H](O)[C@H]2O)c(-c2ccc(O)c(O)c2)oc2cc(O)cc(O)c12	77	–	–	–	–
COc1ccc(CC(=O)NNC(=O)c2cnccn2)cc1	–	–	–	–	–
CCOc1ccc(-c2nc(C#N)c(NCc3ccco3)o2)cc1	–	–	–	–	–
CCCn1c(/N=C/c2ccc3c(c2)OCO3)nc2ccccc21	–	–	–	–	–
COc1cc(C(=O)Nc2nc(-c3ccc(Cl)cc3)c(C)s2)ccc1OCC(=O)Nc1ccc(F)cc1	–	–	–	–	–
CNc1ccccc(-c2ccc3ccccc3n2)c1=O	–	–	–	–	–
CCCCNC(=O)c1onc(CSc2ccc(Cl)cc2)c1C(=O)O	–	–	–	–	–
Cc1c(-c2ccc(Br)cc2)nc2ccccn12	–	–	–	–	–
CC1(C)C=C(c2ccc(O)cc2)CC(C)(C)N1	–	–	–	–	–
COc1ccc2[nH]c(=O)c(C(c3nnnn3CC3CCCO3)N3CCc4ccccc4C3)cc2c1 (configuration not stated)	52	–	–	–	–
CCOc1cc(/C=N/NC(=O)c2cccnc2)cc(Br)c1OCC(N)=O	–	–	–	–	–
O=C(c1ccc(F)cc1)c1cnc(Nc2ccccc2)s1	–	–	–	–	62
Cc1cc(-c2n[nH]c(=S)n2/N=C/c2cccc([N+](=O)[O-])c2)n[nH]1	61.5	–	–	–	–
CCOC(=O)C(NCCc1ccccc1F)(NC(C)=O)C(F)(F)F (configuration not stated)	–	–	–	–	–
CC(C)(C)c1ccc(Cn2ccc(-c3ccc4c(c3)OCO4)n2)cc1	–	–	–	–	–
CCOC(=O)C1=C(c2cccc(F)c2)NC(=S)NC1C (configuration not stated)	–	–	–	–	–
CC(=O)C1=C(O)C(=O)N(c2cccc(C(=O)O)c2)C1c1ccc(F)cc1 (configuration not stated)	–	–	–	–	–
SMILES	Diaph inh CS	G6PDH CS	FLuc stim CS	Diaphorase act	FLuc inh counter
Cc1ccc(C(=O)Nc2ccc3c(c2)CCC3)o1	–	–	–	–	55
Cc1ccc(NC(=O)C2CCN(c3cnccn3)CC2)cc1	–	–	–	–	85
N=c1cc(C2(O)CCCCC2)n2c(nc3ccccc32)s1	–	–	–	–	94
CNc1nnc(-c2ccc(OC)cc2)s1	–	–	–	–	63.1
O=C(O)/C=C/c1ccc(OCc2cccc(F)c2)cc1	–	–	–	–	–
Cc1ccc(/C=N/n2cnc3sc(C)c(C)c3c2=O)o1	–	–	–	–	–
C(=N\N=C\c1cccs1)/c1cccs1	–	–	–	–	83
CCn1c(C)cc(/C=C2/SC(=S)NC2=O)c1C	–	–	–	–	52.2
Cc1cccc(N(CC(=O)N2CCCC2)S(=O)(=O)c2ccccc2)c1	–	–	–	–	–
CCCOc1ccc2[nH]cc(C(=O)O)c(=O)c2c1	–	–	–	–	–
C/C(CC(=O)NC1CCCC1)=N\NC(=O)Cc1csc(N)n1	–	–	–	–	–
C=CCN1C(=O)C(CC(=O)Nc2ccc(OCCC)cc2)N(CCCN2CCN(Cc3ccccc3)CC2)C1=S (configuration not stated)	–	–	–	–	–
COc1cc2cc3c(N)c(C(=O)NCc4ccco4)sc3nc2cc1OC	–	–	–	–	–
COc1ccc2cc(/C=C3\SC(=S)NC3=O)c(N3CCOCC3)nc2c1	58	–	–	–	–
Clc1ccccc1CSc1nc2ccncc2[nH]1	–	–	–	–	90
CC(=O)c1ccc(N2CCN(C(=O)c3cc(-c4cccnc4)nc4ccc(Br)cc34)CC2)cc1	52.1	–	–	–	–
Cc1ccsc1/C=C1\CCc2ccccc2C1=O	–	–	–	–	92
Nc1nc(-c2cccnc2)nc2sc3c(c12)CCCC3	–	–	–	–	84.9
CCOC(=O)C1(Cc2cccc(OC)c2)CCCN(C(=O)CCc2cccnc2)C1 (configuration not stated)	–	–	–	–	–
Cc1ccc(O)c(N=Cc2cc(Cc3ccccc3)cc([N+](=O)[O-])c2O)c1	64	–	–	–	–
O=C(COC(=O)c1ccc2c(c1[N+](=O)[O-])C(=O)c1ccccc1C2=O)NC1CC1	–	55	–	–	–
Cc1cc(O)c(/C=N/Nc2ccc(F)cc2)c(=O)o1	–	–	–	–	68
Cc1ccc(/C(N)=N/OC(=O)/C=C/c2ccccc2)cc1	–	–	–	–	–
CCOc1cc(/C=C2\N=C(SC)SC2=O)cc([N+](=O)[O-])c1OC(C)=O	81	–	–	–	–
Cc1ccc(N/C=C/C(=O)c2cccs2)cc1C	–	–	–	–	94
SMILES	Diaph inh CS	G6PDH CS	FLuc stim CS	Diaphorase act	FLuc inh counter
Cc1ccc(/C(N)=N/OC(=O)c2ccc(C)cc2Cl)cc1	–	–	–	–	73
O=C(CCc1nc2ccccc2c(=O)[nH]1)N1CCN(c2ccc(F)cc2)CC1	–	–	–	–	–
COc1cc(C2C(C#N)=C(N)OC3=C2C(=O)CCC3)c([N+](=O)[O-])cc1OC (configuration not stated)	–	–	–	–	–
CNC(=O)c1ccc(-c2ccc(OC)cc2)s1	–	–	–	–	61
C=CCc1c(C)nc(-c2ccccc2)nc1N/N=C/c1ccccc1	–	–	–	–	–
CCc1nnc(NC(=O)c2cccnc2SC)s1	–	–	–	–	–
CCN(CC)c1ccc(NC(=O)Nc2cccc(C(C)=O)c2)cc1	–	–	–	–	51.8
Cc1ccc(S(=O)(=O)NCC(=O)OCC(=O)c2c(N)n(C)c(=O)n(C)c2=O)cc1	–	–	–	–	–
CCN=C(NC#N)SCc1c(F)cccc1Cl	–	–	–	–	–
c1ccc(OCCSc2nnc3sc4ccccc4n23)cc1	–	–	–	–	80
